# Test results published in ChEMBL document CHEMBL2046414, “Design and optimization of novel (2S,4S,5S)-5-amino-6-(2,2-dimethyl-5-oxo-4-phenylpiperazin-1-yl)-4-hydroxy-2-isopropylhexanamides as renin inhibitors” (Bioorg Med Chem Lett, 2012).
# Positions count from the first letter of the chain named.
# Tests used:
# [1] = target: T1, Renin (Homo sapiens, UniProt P00797); assay: Inhibition of human purified renin
# T1 sequence (P00797 whole entry): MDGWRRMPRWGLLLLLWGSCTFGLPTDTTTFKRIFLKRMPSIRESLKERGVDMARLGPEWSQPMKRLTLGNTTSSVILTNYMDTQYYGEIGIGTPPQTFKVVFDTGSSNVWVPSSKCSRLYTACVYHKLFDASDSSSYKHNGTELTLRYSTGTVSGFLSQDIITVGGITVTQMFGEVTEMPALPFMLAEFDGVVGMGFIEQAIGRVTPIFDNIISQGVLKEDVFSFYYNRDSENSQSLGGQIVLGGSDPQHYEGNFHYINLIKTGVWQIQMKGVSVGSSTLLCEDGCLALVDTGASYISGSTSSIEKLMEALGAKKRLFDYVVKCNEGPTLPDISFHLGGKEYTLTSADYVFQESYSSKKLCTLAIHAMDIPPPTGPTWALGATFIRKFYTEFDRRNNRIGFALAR
# [2] = target: T2, Renin (Macaca fascicularis, UniProt Q6DLS0); assay: Inhibition of renin in cynomolgus monkey plasma
# T2 sequence (Q6DLS0 whole entry): T1 sequence (P00797 whole entry) with T68A, I214L, S235A
# [3] = Metabolic stability in cynomolgus monkey liver microsomes assessed as compound remaining at 1 uM incubated with NADPH generating system measured after 30 mins; type: ADME, Macaca fascicularis, Microsome; details: read-out: Stability
# Method in brief: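 Monkey liver microsome stability, high-throughput in-house format: compound incubated at […] with an NADPH-generating system and 0.5 mg/mL microsomal protein at 37 °C.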
# [4] = AUC (0 to 24 hrs) in cynomolgus monkey at 10 mg/kg, po; details: plasma
# [5] = Cmax in cynomolgus monkey at 10 mg/kg, po; type: ADME, organism-based, Macaca fascicularis; design: dose 10 mg/kg, route oral; details: in vivo
# [6] = Clearance in cynomolgus monkey at 1 mg/kg, iv; type: ADME, organism-based, Macaca fascicularis; design: dose 1 mg/kg, route intravenous; details: in vivo
# [7] = Oral bioavailability in cynomolgus monkey at 10 mg/kg; type: ADME, organism-based, Macaca fascicularis; details: in vivo
# [8] = Volume of distribution at steady state in cynomolgus monkey at 1 mg/kg, iv; type: ADME, organism-based, Macaca fascicularis; design: dose 1 mg/kg, route intravenous; details: in vivo, read-out: Vdss
# [9] = Half life in cynomolgus monkey at 1 mg/kg, iv; type: ADME, organism-based, Macaca fascicularis; design: dose 1 mg/kg, route intravenous; details: in vivo
Compound,IC50 [1] [nM],IC50 [2] [nM],further results
CC(C)[C@H](C[C@H](O)[C@@H](N)CN1CC(=O)N(c2cc(F)ccc2Cl)CC1(C)C)C(=O)NCC(C)(C)C(N)=O,2.1,7,–
COc1cccc(N2CC(C)(C)N(C[C@H](N)[C@@H](O)C[C@H](C(=O)NCC(C)(C)C(N)=O)C(C)C)CC2=O)c1,4.2,58,–
CC(C)[C@H](C[C@H](O)[C@@H](N)CN1CC(=O)N(c2cccc(F)c2)CC1(C)C)C(=O)NCC(C)(C)C(N)=O,3,23,–
COc1ccccc1N1CC(C)(C)N(C[C@H](N)[C@@H](O)C[C@H](C(=O)NCC(C)(C)C(N)=O)C(C)C)CC1=O,1.9,19,–
CC(C)[C@H](C[C@H](O)[C@@H](N)CN1CC(=O)N(c2cc(F)ccc2F)CC1(C)C)C(=O)NCC(C)(C)C(N)=O,2,30,–
CC(C)[C@H](C[C@H](O)[C@@H](N)CN1CC(=O)N(c2ccccc2Cl)CC1(C)C)C(=O)NCC(C)(C)C(N)=O,–,7,–
CC(C)[C@H](C[C@H](O)[C@@H](N)CN1CC(=O)N(c2cccc(Cl)c2)CC1(C)C)C(=O)NCC(C)(C)C(N)=O,2.1,25,–
COCCCOc1ccccc1N1CC(C)(C)N(CC(N)C(O)CC(C(=O)NCC(C)(C)C(N)=O)C(C)C)CC1=O (racemic),3.3,10,–
CC(C)[C@H](C[C@H](O)[C@@H](N)CN1CC(=O)N(c2ccccc2F)CC1(C)C)C(=O)NCC(C)(C)C(N)=O,2.2,30,–
CC(C)[C@H](C[C@H](O)[C@@H](N)CN1CC(=O)N(c2cc(F)cc(F)c2)CC1(C)C)C(=O)NCC(C)(C)C(N)=O,5.5,90,–
CC(C)[C@H](C[C@H](O)[C@@H](N)CN1CC(=O)N(c2cccc(F)c2F)CC1(C)C)C(=O)NCC(C)(C)C(N)=O,2,11,–
CCCCNC(=O)[C@@H](C[C@H](O)[C@@H](N)CN1CC(=O)N(c2cc(F)ccc2Cl)CC1(C)C)C(C)C.O=C(O)/C=C/C(=O)O,2,25,"remaining at 0.5 h, 1 µM [3]: 52.2%; AUC(0-t) at 24 h [4]: 2110 ng·h/mL; Cmax [5]: 576 ng/mL; clearance [6]: 14.7 mL/min/kg; bioavailability [7]: 18.5%; Vd [8]: 16.3 L/kg; half-life [9]: 10.8 h"
CCCCNC(=O)[C@@H](C[C@H](O)[C@@H](N)CN1CC(=O)N(c2ccccc2Cl)CC1(C)C)C(C)C,1,9,"remaining at 0.5 h, 1 µM [3]: 39.2%"
COCOc1ccccc1N1CC(C)(C)N(C[C@H](N)[C@@H](O)C[C@H](C(=O)NCC(C)(C)C(N)=O)C(C)C)CC1=O,1.4,6.4,–
CC(C)[C@H](C[C@H](O)[C@@H](N)CN1CC(=O)N(c2ccccc2)CC1(C)C)C(=O)NCC(C)(C)C(N)=O,3.1,49,–
COCCCOc1cccc(N2CCN(CC(N)C(O)CC(C(=O)NCC(C)(C)C(N)=O)C(C)C)CC2=O)c1 (racemic),400,3000,–
COc1ccc(Cl)c(N2CC(C)(C)N(C[C@H](N)[C@@H](O)C[C@H](C(=O)NCC(C)(C)C(N)=O)C(C)C)CC2=O)c1,2.4,33,–
CC(C)[C@H](C[C@H](O)[C@@H](N)CN1CC(=O)N(c2ccccc2Cl)CC1(C)C)C(=O)NC1CCCCC1,1,11,"remaining at 0.5 h, 1 µM [3]: 17.5%"
COCCOc1ccccc1N1CC(C)(C)N(C[C@H](N)[C@@H](O)C[C@H](C(=O)NCC(C)(C)C(N)=O)C(C)C)CC1=O,1.7,9.8,–
COCCCOc1ccccc1N1CCN(CC(N)C(O)CC(C(=O)NCC(C)(C)C(N)=O)C(C)C)C(C)(C)C1=O (racemic),170,875,–
CC(C)[C@H](C[C@H](O)[C@@H](N)CN1CC(=O)N(c2cc(F)ccc2Cl)CC1(C)C)C(=O)NC1CCCCC1,1.9,5,"remaining at 0.5 h, 1 µM [3]: 38%"
CC[C@H](C)CNC(=O)[C@@H](C[C@H](O)[C@@H](N)CN1CC(=O)N(c2ccccc2Cl)CC1(C)C)C(C)C,1,2,"remaining at 0.5 h, 1 µM [3]: 8.4%"
COCCCOc1ccccc1N1CCN(CC(N)C(O)CC(C(=O)NCC(C)(C)C(N)=O)C(C)C)CC1=O (racemic),–,2800,–
Cc1ccccc1N1CC(C)(C)N(C[C@H](N)[C@@H](O)C[C@H](C(=O)NCC(C)(C)C(N)=O)C(C)C)CC1=O,1.7,24,–
CC[C@H](C)CNC(=O)[C@@H](C[C@H](O)[C@@H](N)CN1CC(=O)N(c2cc(F)ccc2Cl)CC1(C)C)C(C)C,1.4,8,"remaining at 0.5 h, 1 µM [3]: 1.9%"
CC(C)[C@H](C[C@H](O)[C@@H](N)CN1CC(=O)N(c2cc(Cl)ccc2Cl)CC1(C)C)C(=O)NCC(C)(C)C(N)=O,2.1,28,–
CC(C)[C@H](C[C@H](O)[C@@H](N)CN1CC(=O)N(c2c(F)cccc2F)CC1(C)C)C(=O)NCC(C)(C)C(N)=O,2.4,12,–
COCCCOc1ccccc1N1CC(C)(C)N(C[C@H](N)[C@@H](O)C[C@H](C(=O)NCC(C)(C)C(N)=O)C(C)C)CC1=O,1.2,5.3,–
COCCCOc1ccccc1C1CCN(CC(N)C(O)CC(C(=O)NCC(C)(C)C(N)=O)C(C)C)CC1 (racemic),370,12500,–
